Legend:
[1] = Percent increase in life span of dying mice tested in vivo at 82 mg/kg against ip implanted LOX amelanotic melanoma in mice (60-day survivors); type: functional; conditions: Mus musculus, 1440 h, route intraperitoneal
Method in brief: (§1)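 Nude CD2F1 female mice were implanted ip with ascitic fluid containing ca. 1.7×10^6 LOX amelanotic melanoma cells. Drug was given ip on days 1, 5 and 9, starting 24 h after implantation, and dosed by exact body weight. Solutions or suspensions were made fresh daily in saline plus Tween 80. %ILS was calculated from the median day of death of dying mice versus controls, excluding 60-day survivors.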

[2] = Change in tumor cell population in ip implanted LOX amelanotic melanoma in mice after administration of compound at 164 mg/kg; type: functional, Mus musculus; conditions: route intraperitoneal
Method in brief: (§2)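 Female CD2F1 mice were implanted ip with ascitic fluid holding ca. 1.7×10^6 LOX cells. Dosing was ip on days 1, 5 and 9, starting 24 h after implantation, by exact body weight, as a solution or suspension in saline plus Tween 80, freshly prepared daily. KE is the net log change in viable tumor cells from start to end of treatment. Bracketed KE assumes Poisson survival, with 60-day survivors tumor-free.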

[3] = Change in tumor cell population in ip implanted LOX amelanotic melanoma in mice after administration of compound at 82 mg/kg; type: functional, Mus musculus; conditions: route intraperitoneal; method in brief: as §2
[4] = Percent increase in life span of dying mice tested in vivo at 328 mg/kg against ip implanted LOX amelanotic melanoma in mice (60-day survivors); type: functional; conditions: Mus musculus, 1440 h, route intraperitoneal
Method in brief: (§3)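 Female CD2F1 mice implanted ip with ascitic fluid carrying ca. 1.7×10^6 LOX amelanotic melanoma cells. Drug given ip on days 1, 5 and 9, starting 24 h after implant, dosed by exact body weight; solutions or suspensions made fresh daily. %ILS is from the median day of death of dying mice versus controls, excluding 60-day survivors.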

[5] = Percent increase in life span of dying mice tested in vivo at 41 mg/kg against ip implanted LOX amelanotic melanoma in mice (60-day survivors); type: functional; conditions: Mus musculus, 1440 h, route intraperitoneal; method in brief: as §3
[6] = Percent increase in life span of dying mice tested in vivo at 164 mg/kg against ip implanted LOX amelanotic melanoma in mice (60-day survivors); type: functional; conditions: Mus musculus, 1440 h, route intraperitoneal; method in brief: as §3
[7] = tested on: Mus musculus; test: Change in tumor cell population in ip implanted LOX amelanotic melanoma in mice after administration of compound at 328 mg/kg; toxic; type: functional, organism-based; set-up: dose 328 mg/kg; method in brief: as §2
[8] = Change in tumor cell population in ip implanted LOX amelanotic melanoma in mice after administration of compound at 41 mg/kg; type: functional, Mus musculus; conditions: route intraperitoneal; method in brief: as §2
[9] = tested on: P388; test: Change in tumor cell population in ip implanted P388 Leukemia in mice after administration of compound at 20.5 mg/kg; type: functional, Mus musculus; conditions: route intraperitoneal
Method in brief: (§4)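 Female Portage-CD2F1 mice were inoculated ip with ascitic fluid holding ca. 5.2×10^6 P388 cells. Dosing was ip on days 1-5, starting 24 h after inoculation, by average body weight, as a solution or suspension in saline plus Tween 80. KE is the net log change in viable tumor cell population from start to end of the treatment period.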

[10] = tested on: P388; test: Change in tumor cell population in ip implanted P388 Leukemia in mice after administration of compound at 41 mg/kg; type: functional, Mus musculus; conditions: route intraperitoneal; method in brief: as §4
[11] = tested on: P388; test: Change in tumor cell population in ip implanted P388 Leukemia in mice after administration of compound at 82 mg/kg; type: functional, Mus musculus; conditions: route intraperitoneal
Method in brief: (§5)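 P388 leukemia: ascitic fluid with ca. 5.2×10^6 cells inoculated ip into Portage-CD₂F₁ female mice. Drug given ip on days 1-5, starting 24 h after inoculation, dosed by average body weight. Vehicle was saline plus Tween 80, as a solution or suspension. KE = net log change in viable tumor cells from start to end of treatment.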

[12] = tested on: P388; test: Percent increase in life span of dying mice tested in vivo at 41 mg/kg against ip implanted P388 Leukemia in mice; type: functional; conditions: Mus musculus, route intraperitoneal
Method in brief: (§6)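 Portage-CD2F1 female mice inoculated ip with ascitic fluid carrying ca. 5.2×10^6 P388 leukemia cells. Drug given ip daily on days 1-5, starting 24 h after inoculation, dosed by average body weight. %ILS is from the median day of death of dying mice versus controls.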

[13] = tested on: P388; test: Percent increase in life span of dying mice tested in vivo at 82 mg/kg against ip implanted P388 Leukemia in mice; type: functional; conditions: Mus musculus, route intraperitoneal
Method in brief: (§7)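 Portage-CD2F1 female mice were inoculated ip with ascitic fluid containing ca. 5.2×10^6 P388 leukemia cells. Drug was given ip daily on days 1-5, starting 24 h after inoculation, and dosed by average body weight. %ILS was calculated from the median day of death of dying mice versus controls.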

[14] = tested on: P388; test: Change in tumor cell population in ip implanted P388 Leukemia in mice after administration of compound at 164 mg/kg; type: functional, Mus musculus; conditions: route intraperitoneal; method in brief: as §4
[15] = tested on: P388; test: Percent increase in life span of dying mice tested in vivo at 164 mg/kg against ip implanted P388 Leukemia in mice; type: functional; conditions: Mus musculus, route intraperitoneal; method in brief: as §6
[16] = tested on: P388; test: Percent increase in life span of dying mice tested in vivo at 20.5 mg/kg against ip implanted P388 Leukemia in mice; type: functional; conditions: Mus musculus, route intraperitoneal; method in brief: as §6
[17] = tested on: A549; test: Concentration required to inhibit tumor growth in A549, human lung carcinoma (NSCLC) cell line; type: functional, cell-based
Method in brief: (§8)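 Cells grown in RPMI 1640 with 5% fetal calf serum, 5% NuSerum IV and 20 mM HEPES, seeded and allowed to adhere overnight. Compound dissolved in RPMI-1640 plus HEPES and tested over a 5 log range (10 concentrations) for 72 h. Read-out by sulforhodamine B assay. Median-effect dose derived by nonlinear regression of the concentration-effect curve.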

[18] = tested on: HT-29; test: Concentration required to inhibit tumor growth in HT29, human colon adenocarcinoma cell line; type: functional, cell-based; conditions: Homo sapiens, HT-29; method in brief: as §8
[19] = Percent increase in life span of dying mice tested in vivo at 47 mg/kg against ip implanted LOX amelanotic melanoma in mice (60-day survivors); type: functional; conditions: Mus musculus, 1440 h, route intraperitoneal; method in brief: as §3
[20] = Percent increase in life span of dying mice tested in vivo at 94 mg/kg against ip implanted LOX amelanotic melanoma in mice (60-day survivors); type: functional; conditions: Mus musculus, 1440 h, route intraperitoneal; method in brief: as §1
[21] = Change in tumor cell population in ip implanted LOX amelanotic melanoma in mice after administration of compound at 94 mg/kg; type: functional, Mus musculus; conditions: route intraperitoneal; method in brief: as §2
[22] = Change in tumor cell population in ip implanted LOX amelanotic melanoma in mice after administration of compound at 188 mg/kg; type: functional, Mus musculus; conditions: route intraperitoneal; method in brief: as §2
[23] = Change in tumor cell population in ip implanted LOX amelanotic melanoma in mice after administration of compound at 23.5 mg/kg; type: functional, Mus musculus; conditions: route intraperitoneal; method in brief: as §2
[24] = Change in tumor cell population in ip implanted LOX amelanotic melanoma in mice after administration of compound at 47 mg/kg; type: functional, Mus musculus; conditions: route intraperitoneal; method in brief: as §2
[25] = Percent increase in life span of dying mice tested in vivo at 23.5 mg/kg against ip implanted LOX amelanotic melanoma in mice (60-day survivors); type: functional; conditions: Mus musculus, 1440 h, route intraperitoneal; method in brief: as §3
[26] = Percent increase in life span of dying mice tested in vivo at 188 mg/kg against ip implanted LOX amelanotic melanoma in mice (60-day survivors); type: functional; conditions: Mus musculus, 1440 h, route intraperitoneal; method in brief: as §3
[27] = Concentration required to inhibit tumor growth in […], human breast adenocarcinoma cell line; type: functional; method in brief: as §8
[28] = tested on: P388; test: Change in tumor cell population in ip implanted P388 Leukemia in mice after administration of compound at 23.5 mg/kg; type: functional, Mus musculus; conditions: route intraperitoneal; method in brief: as §4
[29] = tested on: P388; test: Change in tumor cell population in ip implanted P388 Leukemia in mice after administration of compound at 47 mg/kg; type: functional, Mus musculus; conditions: route intraperitoneal; method in brief: as §5
[30] = tested on: P388; test: Change in tumor cell population in ip implanted P388 Leukemia in mice after administration of compound at 94 mg/kg; type: functional, Mus musculus; conditions: route intraperitoneal; method in brief: as §5
[31] = tested on: P388; test: Percent increase in life span of dying mice tested in vivo at 23.5 mg/kg against ip implanted P388 Leukemia in mice; type: functional; conditions: Mus musculus, route intraperitoneal; method in brief: as §6
[32] = tested on: P388; test: Percent increase in life span of dying mice tested in vivo at 47 mg/kg against ip implanted P388 Leukemia in mice; type: functional; conditions: Mus musculus, route intraperitoneal; method in brief: as §6
[33] = tested on: P388; test: Percent increase in life span of dying mice tested in vivo at 94 mg/kg against ip implanted P388 Leukemia in mice; type: functional; conditions: Mus musculus, route intraperitoneal; method in brief: as §7
[34] = tested on: P388; test: Change in tumor cell population in ip implanted P388 Leukemia in mice after administration of compound at 11.8 mg/kg; type: functional, Mus musculus; conditions: route intraperitoneal; method in brief: as §4
[35] = tested on: P388; test: Percent increase in life span of dying mice tested in vivo at 11.8 mg/kg against ip implanted P388 Leukemia in mice; type: functional; conditions: Mus musculus, route intraperitoneal; method in brief: as §6
[36] = Concentration required to inhibit tumor growth in PSN-1, human pancreatic carcinoma cell line; type: functional
Method in brief: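 PSN-1 pancreatic carcinoma cells exposed to compound dissolved in RPMI-1640 plus HEPES at its maximum soluble concentration for 72 h. Read-out by sulforhodamine B colorimetric assay.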

[37] = tested on: L1210 (Mus musculus); test: Concentration required to inhibit tumor growth in L1210, murine lymphocytic leukemia cell line

SMILES: CNC(=O)OCc1nc(SSc2nc(COC(=O)NC)c(COC(=O)NC)n2C)n(C)c1COC(=O)NC
- ILS at 82 mg/kg [1]: -5%
- KE [2]: 1.8
- KE [3]: 1.8
- ILS at 328 mg/kg [4]: -69%
- ILS at 41 mg/kg [5]: 3%
- ILS at 164 mg/kg [6]: -5%
- KE [7]: Toxic
- KE [8]: 1.5
- KE [9]: 1.3
- KE [10]: 1.3
- KE [11]: 1.3
- ILS at 41 mg/kg [12]: 20%
- ILS at 82 mg/kg [13]: 17%
- KE [14]: 0.9
- ILS at 164 mg/kg [15]: 26%
- ILS at 20.5 mg/kg [16]: 17%

SMILES: CCCSc1nc(COC(=O)NC)c(COC(=O)NC)n1C
- IC50 [17]: 190 µM
- IC50 [18]: 108 µM
- ILS at 47 mg/kg [19]: 24%
- ILS at 94 mg/kg [20]: 22%
- KE [21]: 0.6
- KE [22]: -1.6
- KE [23]: 1.3
- KE [24]: 0.7
- ILS at 23.5 mg/kg [25]: 13%
- ILS at 188 mg/kg [26]: 76%
- IC50 [27]: 147 µM
- KE [28]: -0.1
- KE [29]: -1.5
- KE [30]: -3.3
- ILS at 23.5 mg/kg [31]: 40%
- ILS at 47 mg/kg [32]: 59%
- ILS at 94 mg/kg [33]: 84%
- KE [34]: -0.1
- ILS at 11.8 mg/kg [35]: 40%
- IC50 [36]: 115 µM
- IC50 [37]: 18 µM

Reference: ChEMBL document CHEMBL1126902, “Synthesis, chemical reactivity, and antitumor evaluation of congeners of carmethizole hydrochloride, an experimental "acylated vinylogous carbinolamine" tumor inhibitor” (J Med Chem, 1993)
